Source: PubChem (several laboratories)
The list is not random: actives were taken first. Their share in the collection is about 1.9%.
Dynein transport – blocks dynein driven cargo transport along microtubules. 3617.4 mouse cells, GR-EGFP nuclear translocation imaging; test concentration mostly 20 µM; stimulated with dexamethasone, 1 µM; active compounds read low. z-score, hits read low. 220,000 compounds, 0.47% hits;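 active = plate z-score of nuclear minus cytoplasmic receptor signal below a set negative limit, without overly bright fluorescence or cell loss, cut at about -3.5 in these data, passing the limit was not always enough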;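 note: z-score of nuclear minus cytoplasmic ring GR-EGFP intensity difference per well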
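Also added – dexamethasone, 1.0 µM final · Buffer or medium – tet-free, stripped-serum medium · Schedule – induction 48 h, compound 1 h, agonist 30 min · Detection – formaldehyde fixation, Hoechst nuclear stain, 10x automated fluorescence imaging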
RAM inhibit – blocks the yeast RAM network. AID 868. inhibition, % at 50 µM. S. cerevisiae dse1pr::URA3 reporter, 5-FOA growth OD615, 2 d; analog-sensitive cbk1-as2 kinase mutant strain. 190,000 compounds, 1.8% hits;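 active = inhibition above a set limit, 3 SD over mean compound inhibition, cut at about 8.4% in these data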;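 note: 0% = DMSO-only wells with no growth and 100% = 10 µM 1-NA-PP1 full growth; inhibition rescues growth on 5-FOA so higher OD means more RAM inhibition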
p-CIP stab down – lowers stability of the mouse p/CIP coactivator protein; Q05BA5; F442A p/CIP-EGFP cells, EGFP fluorescence, 16 h; decrease of EGFP signal, % at 10 µM; 290,000 compounds, 0.01% hits; AID 1984;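 active = EGFP signal decrease of at least 30% at 10 µM or well 3 SD below plate mean, unless failing retest; inactive = the rest, including hits failing retest or dose response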
Target sequence (Q05BA5 1-1403): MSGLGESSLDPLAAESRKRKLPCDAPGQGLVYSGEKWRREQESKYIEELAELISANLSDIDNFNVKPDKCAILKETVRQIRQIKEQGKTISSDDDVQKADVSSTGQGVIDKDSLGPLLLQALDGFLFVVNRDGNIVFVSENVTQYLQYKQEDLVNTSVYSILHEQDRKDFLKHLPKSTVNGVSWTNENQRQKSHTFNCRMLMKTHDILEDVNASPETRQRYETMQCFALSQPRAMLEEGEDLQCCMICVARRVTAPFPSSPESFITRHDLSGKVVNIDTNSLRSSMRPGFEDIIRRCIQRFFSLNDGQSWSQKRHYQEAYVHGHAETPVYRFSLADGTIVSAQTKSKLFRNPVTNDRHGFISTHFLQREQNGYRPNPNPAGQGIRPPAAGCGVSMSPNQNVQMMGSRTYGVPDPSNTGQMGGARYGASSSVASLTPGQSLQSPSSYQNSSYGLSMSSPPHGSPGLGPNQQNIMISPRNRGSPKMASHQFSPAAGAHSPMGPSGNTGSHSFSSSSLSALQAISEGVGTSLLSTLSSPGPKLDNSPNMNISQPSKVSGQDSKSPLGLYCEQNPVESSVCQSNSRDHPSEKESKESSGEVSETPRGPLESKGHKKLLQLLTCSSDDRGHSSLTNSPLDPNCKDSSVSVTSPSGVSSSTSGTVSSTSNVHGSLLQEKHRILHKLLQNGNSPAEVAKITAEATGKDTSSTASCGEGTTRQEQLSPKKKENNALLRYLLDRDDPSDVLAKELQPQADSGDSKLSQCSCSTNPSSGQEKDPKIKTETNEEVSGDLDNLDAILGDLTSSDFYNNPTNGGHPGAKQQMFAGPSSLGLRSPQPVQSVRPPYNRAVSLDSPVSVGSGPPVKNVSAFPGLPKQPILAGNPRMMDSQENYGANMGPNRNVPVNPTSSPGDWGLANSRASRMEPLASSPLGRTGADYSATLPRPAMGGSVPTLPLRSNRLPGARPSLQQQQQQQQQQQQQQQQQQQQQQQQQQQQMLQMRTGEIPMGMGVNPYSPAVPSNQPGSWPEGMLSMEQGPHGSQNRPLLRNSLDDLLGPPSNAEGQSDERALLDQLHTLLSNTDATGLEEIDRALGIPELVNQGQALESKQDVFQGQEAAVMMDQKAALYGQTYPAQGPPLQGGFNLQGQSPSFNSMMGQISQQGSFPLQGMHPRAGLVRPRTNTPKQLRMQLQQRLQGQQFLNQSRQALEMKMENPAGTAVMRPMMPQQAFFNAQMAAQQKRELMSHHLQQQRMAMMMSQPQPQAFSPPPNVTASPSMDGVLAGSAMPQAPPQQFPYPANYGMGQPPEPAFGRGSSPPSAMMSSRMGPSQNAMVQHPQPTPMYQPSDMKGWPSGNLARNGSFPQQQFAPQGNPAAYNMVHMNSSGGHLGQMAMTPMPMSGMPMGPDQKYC
p47phox inh – blocks human p47phox regulatory protein of NADPH oxidases. P14598. p47phox/p22phox peptide binding, fluorescence polarization, 2 h. inhibition, % at 24.7 µM. 220,000 compounds, 0.53% hits. AID 1274;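 active = inhibition above about 30%, limit read from the data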;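 note: 0% = p47phox with labelled peptide and 100% = labelled peptide alone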
Numbers without * were called inactive; nt = not tested or not shown.

SMILES	Dynein transport	RAM inhibit	p-CIP stab down	p47phox inh
CCC(C)n1c(SCC(=O)Nc2cc(C(C)(C)C)nn2-c2ccccc2)nc2ccccc2c1=O (stereo not drawn)	-0.48	4	-8	-18
COC(=O)c1[nH]c2ccc(C)cc2c1NS(=O)(=O)c1ccc(F)c(C)c1	0.87	1	-16	-5
CCOc1ccccc1NC1=C(Cl)C(=O)N(c2ccccc2)C1=O	-0.81	3	1	6
Cn1nccc1C(=O)Nc1ccccc1C(=O)O	-0.6	0	9	178*
CCN(CC)S(=O)(=O)c1cccc(S(=O)(=O)N2CCCCC2)c1	0.38	1	-8	-4
Cc1cc(C)c2nc(NNC(=O)c3cc(=O)c4ccccc4o3)sc2c1	-1.2	9.5*	10	-21
COc1ccc(C(=O)N/C(=C\c2cccc3ccccc23)C(=O)NCCc2c[nH]c3ccccc23)cc1OC	0.28	8.8*	-11	-20
Cc1cc(C)c2c(=O)n(CC(=O)Nc3ccc(Br)c(C)c3)sc2n1	-0.83	nt	4	15
CC(C)(C)c1ccc(C(=O)N2CCNCC2)cc1	0.72	0	-10	38*
CC(NC(=S)NC1CCCCC1)c1ccc(C(C)(C)C)cc1 (stereo not drawn)	nt	nt	-15	nt
COC(=O)COc1ccc(S(=O)(=O)Nc2ccccc2SC)cc1	-0.71	1	-4	91*
COc1ccc(C)cc1-n1nnnc1SC/C(O)=C(\C#N)c1nc2ccccc2[nH]1	-0.9	9.1*	3	-37
COc1ccc(CN2C(=O)N(c3ccc(OC)cc3)C(=O)C2CC(=O)Nc2ccccc2)cc1 (stereo not drawn)	-0.51	9.5*	-2	2
O=C(CCl)N(c1ccccc1)c1c[nH]c2ccccc12	-2.8	0	-10	-11
CCN(CC)C(=O)c1sc(NC(=O)C(Sc2ccccc2)c2ccccc2)c(C(=O)OC(C)C)c1C (stereo not drawn)	-0.56	9.6*	4	-8
NS(=O)(=O)c1ccc(CCNC(=O)Nc2ccc(Cl)c(Cl)c2)cc1	-0.37	11*	-15	-15
CCOC(=O)c1c(C)oc2c1c(C(c1cccnc1)N1CCN(C)CC1)c(O)c1ccccc12 (stereo not drawn)	nt	nt	-7	nt
CCOC(=O)C1=C(c2ccccc2)NC(N)=NC1c1ccc(OCc2ccc(C(=O)OC)cc2)cc1 (stereo not drawn)	-1.3	nt	-11	84*
Cc1ccc2sc(N(CCCN(C)C)C(=O)c3nc4ccccc4s3)nc2c1C	-0.56	3	8	32*
CCCC(C(=O)Nc1ccc2c(C)cc(=O)oc2c1)c1ccccc1 (stereo not drawn)	nt	nt	2	nt
Cn1c(CCN2CCN(c3ccccn3)CC2)nc2cc(NS(=O)(=O)c3ccc(Cl)cc3)ccc21	nt	nt	4	nt
CSc1ncccc1C(=O)OCC(=O)Nc1cc(C(F)(F)F)ccc1N1CCOCC1	0.54	0	-5	-17
CCOC(=O)c1c(C2CC2)csc1NC(=O)COC(=O)CCS(=O)(=O)c1ccc(C)cc1	4.7	9.2*	-2	-9
C#CC1(NC(=O)NCCCC)CCCCC1	-0.064	0	16	57*
COc1ccccc1C1=NOC(COC(=O)c2ccc(Br)cc2)C1 (stereo not drawn)	-0.19	10*	7	-16
SMILES	Dynein transport	RAM inhibit	p-CIP stab down	p47phox inh
CCCOc1ccc(C2CC(=O)Nc3cc(OC)c(OC)cc32)cc1 (stereo not drawn)	nt	nt	-5	nt
COc1cc2ccccc2cc1C(=O)NC(=S)Nc1cccc(C(=O)O)c1	-0.025	8.9*	20	-23
COc1ccc(C(=O)NCCc2c[nH]c3ccccc23)cc1OC	nt	nt	-1	nt
O=C(COC(=O)Cc1c(F)cccc1Cl)NC(=O)c1ccccc1	nt	nt	-5	nt
COc1ccc(/C=C2\CCCC(C(=O)C(F)(F)F)=C2O)cc1	1.3	10.0*	2	-3
Cc1onc(-c2ccccc2)c1-c1nc2ccccc2c(=O)o1	-0.2	4	-1	-8
CCOC(=O)c1nc2cc3n(c(CC(C)C)c-2c1C)CC(C)=C3C	-0.59	-1	-14	-20
O=C(CSc1ccccc1)NC1CCCCCC1	nt	nt	-10	nt
CN1C(=O)C(c2nnc(Nc3cccc4ccccc34)s2)C2CC1(C)Oc1ccccc12 (stereo not drawn)	0.017	9.0*	-3	-13
COC(=O)c1[nH]c2ccc(F)cc2c1NS(=O)(=O)c1ccc(F)c(C)c1	-0.46	10*	9	-21
